“And” between values parts separate entries of the source, which are not always exact repeats. Equal entries are not always repeated.
System: U2OS
Assay: Multiplex assay against U2OS
Type: toxicity, cell-based
Details: human
Outline: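 Live cells were stained at seeding with Hoechst33342, BioTracker Green Microtubule Cytoskeleton Dye, MitoTracker Red and Annexin V Alexa Fluor 680. Following compound addition, they were imaged on a CQ1 microscope at 37°C and 5% CO2 and gated by CellPathfinder machine learning into Hoechst high-intensity objects or normal cells, with normal cells split into healthy, pyknosed or fragmented nuclei and pyknosed cells into mitotic or apoptotic. Tubulin, mitochondrial-mass and membrane-permeability phenotypes are per cents of healthy-nucleus cells.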

[1] = 12 h, 1 µM, compound concentration 1 uM
[2] = 12 h, 10 µM, compound concentration 10 uM
[3] = 24 h, 1 µM, compound concentration 1 uM
[4] = 24 h, 10 µM, compound concentration 10 uM
[5] = 48 h, 1 µM, compound concentration 1 uM
[6] = 48 h, 10 µM, compound concentration 10 uM

Compound: O=C1CSC(=O)N1C(CCc1ccncc1)COc1ccc(-c2cccc([N+](=O)[O-])c2)cc1 (stereo not given)
- Population Apoptotic (%) [1]: 46.67% and 30.43%
- Population Fragmented Nuclei (%) [1]: 1.68% and 1.25%
- Population Healthy Nuclei (%) [1]: 91.11% and 84.38%
- Population Hoechst High Intensity Objects (%) [1]: 0% and 0.62%
- Population Membrane Permeable-Phenotype (%) [1]: 0.26% and 4.44%
- Population Mitochondria Different-Phenotype (%) [1]: 0.26% and 9.63%
- Population Mitotic Cells (%) [1]: 53.33% and 69.57%
- Population Normal (%) [1]: 100% and 99.38%
- Population Pyknosed Nuclei (%) [1]: 7.21% and 14.37%
- Population Tubulin-Different-Phenotype (%) [1]: 1.58% and 2.22%
- Total Cell Count [1]: 416 and 161
- Population Apoptotic (%) [2]: 42.24% and 24.39%
- Population Fragmented Nuclei (%) [2]: 2.2% and 3.42%
- Population Healthy Nuclei (%) [2]: 69.51% and 68.49%
- Population Hoechst High Intensity Objects (%) [2]: 0.24% and 0%
- Population Membrane Permeable-Phenotype (%) [2]: 53.68% and 77%
- Population Mitochondria Different-Phenotype (%) [2]: 42.11% and 86%
- Population Mitotic Cells (%) [2]: 57.76% and 75.61%
- Population Normal (%) [2]: 99.76% and 100%
- Population Pyknosed Nuclei (%) [2]: 28.29% and 28.08%
- Population Tubulin-Different-Phenotype (%) [2]: 96.84% and 85%
- Total Cell Count [2]: 411 and 146
- Population Apoptotic (%) [3]: 40.38% and 40%
- Population Fragmented Nuclei (%) [3]: 0.93% and 1.52%
- Population Healthy Nuclei (%) [3]: 89.44% and 80.81%
- Population Hoechst High Intensity Objects (%) [3]: 0.18% and 0%
- Population Membrane Permeable-Phenotype (%) [3]: 0.62% and 1.88%
- Population Mitochondria Different-Phenotype (%) [3]: 0.41% and 10%
- Population Mitotic Cells (%) [3]: 59.62% and 60%
- Population Normal (%) [3]: 99.82% and 100%
- Population Pyknosed Nuclei (%) [3]: 9.63% and 17.68%
- Population Tubulin-Different-Phenotype (%) [3]: 1.45% and 0.62%
- Total Cell Count [3]: 541 and 198
- Population Apoptotic (%) [4]: 50% and 31.58%
- Population Fragmented Nuclei (%) [4]: 2.96% and 3.38%
- Population Healthy Nuclei (%) [4]: 68.34% and 70.95%
- Population Hoechst High Intensity Objects (%) [4]: 0.23% and 0%
- Population Membrane Permeable-Phenotype (%) [4]: 43% and 73.33%
- Population Mitotic Cells (%) [4]: 50% and 68.42%
- Population Normal (%) [4]: 99.77% and 100%
- Population Pyknosed Nuclei (%) [4]: 28.7% and 25.68%
- Population Tubulin-Different-Phenotype (%) [4]: 96.67% and 89.52%
- Total Cell Count [4]: 440 and 148
- Population Apoptotic (%) [5]: 43.9% and 44.68%
- Population Fragmented Nuclei (%) [5]: 2.54% and 3.2%
- Population Healthy Nuclei (%) [5]: 89.11% and 83.14%
- Population Hoechst High Intensity Objects (%) [5]: 0%
- Population Membrane Permeable-Phenotype (%) [5]: 1.6% and 1.75%
- Population Mitochondria Different-Phenotype (%) [5]: 0.34% and 6.64%
- Population Mitotic Cells (%) [5]: 56.1% and 55.32%
- Population Normal (%) [5]: 100%
- Population Pyknosed Nuclei (%) [5]: 8.34% and 13.66%
- Population Tubulin-Different-Phenotype (%) [5]: 1.94% and 1.75%
- Total Cell Count [5]: 983 and 344
- Population Apoptotic (%) [6]: 60.54% and 58.93%
- Population Fragmented Nuclei (%) [6]: 4.41% and 4.12%
- Population Healthy Nuclei (%) [6]: 68.57% and 62.94%
- Population Hoechst High Intensity Objects (%) [6]: 0.18% and 0%
- Population Membrane Permeable-Phenotype (%) [6]: 31.1% and 67.29%
- Population Mitotic Cells (%) [6]: 39.46% and 41.07%
- Population Normal (%) [6]: 99.82% and 100%
- Population Pyknosed Nuclei (%) [6]: 27.02% and 32.94%
- Population Tubulin-Different-Phenotype (%) [6]: 82.84% and 74.77%

Compound: Cc1[nH]nc2ccc(-c3cncc(OCC(N)Cc4c[nH]c5ccccc45)c3)cc12 (stereo not given)
- Population Apoptotic (%) [1]: 44.72% and 48.45%
- Population Fragmented Nuclei (%) [1]: 8.59% and 11.33%
- Population Healthy Nuclei (%) [1]: 46.81% and 24%
- Population Hoechst High Intensity Objects (%) [1]: 0%
- Population Membrane Permeable-Phenotype (%) [1]: 2.37% and 0%
- Population Mitotic Cells (%) [1]: 55.28% and 51.55%
- Population Normal (%) [1]: 100%
- Population Pyknosed Nuclei (%) [1]: 44.6% and 64.67%
- Population Tubulin-Different-Phenotype (%) [1]: 4.73% and 0%
- Total Cell Count [1]: 361 and 150
- Population Apoptotic (%) [2]: 65.77% and 68.92%
- Population Fragmented Nuclei (%) [2]: 11.37% and 8.4%
- Population Healthy Nuclei (%) [2]: 2.49% and 6.87%
- Population Hoechst High Intensity Objects (%) [2]: 0%
- Population Membrane Permeable-Phenotype (%) [2]: 0% and 22.22%
- Population Mitochondria Different-Phenotype (%) [2]: 35.71% and 55.56%
- Population Mitotic Cells (%) [2]: 34.23% and 31.08%
- Population Normal (%) [2]: 100%
- Population Pyknosed Nuclei (%) [2]: 86.15% and 84.73%
- Population Tubulin-Different-Phenotype (%) [2]: 42.86% and 33.33%
- Total Cell Count [2]: 563 and 262
- Population Apoptotic (%) [3]: 64.71% and 80.2%
- Population Fragmented Nuclei (%) [3]: 9.73% and 13.51%
- Population Healthy Nuclei (%) [3]: 38.6% and 18.24%
- Population Hoechst High Intensity Objects (%) [3]: 0%
- Population Membrane Permeable-Phenotype (%) [3]: 3.15% and 3.7%
- Population Mitotic Cells (%) [3]: 35.29% and 19.8%
- Population Normal (%) [3]: 100%
- Population Pyknosed Nuclei (%) [3]: 51.67% and 68.24%
- Population Tubulin-Different-Phenotype (%) [3]: 2.36% and 7.41%
- Total Cell Count [3]: 329 and 148
- Population Apoptotic (%) [4]: 93.93% and 93.15%
- Population Fragmented Nuclei (%) [4]: 7.63% and 5.95%
- Population Healthy Nuclei (%) [4]: 4.33% and 7.14%
- Population Hoechst High Intensity Objects (%) [4]: 0%
- Population Mitochondria Different-Phenotype (%) [4]: 17.65% and 50%
- Population Mitotic Cells (%) [4]: 6.07% and 6.85%
- Population Normal (%) [4]: 100%
- Population Pyknosed Nuclei (%) [4]: 88.04% and 86.9%
- Population Tubulin-Different-Phenotype (%) [4]: 35.29% and 16.67%
- Total Cell Count [4]: 393 and 168
- Population Apoptotic (%) [5]: 73.68% and 85.57%
- Population Fragmented Nuclei (%) [5]: 8.46% and 13.19%
- Population Healthy Nuclei (%) [5]: 34.14% and 19.44%
- Population Hoechst High Intensity Objects (%) [5]: 0%
- Population Mitochondria Different-Phenotype (%) [5]: 1.77% and 10.71%
- Population Mitotic Cells (%) [5]: 26.32% and 14.43%
- Population Normal (%) [5]: 100%
- Population Pyknosed Nuclei (%) [5]: 57.4% and 67.36%
- Population Tubulin-Different-Phenotype (%) [5]: 5.31% and 0%
- Total Cell Count [5]: 331 and 144
- Population Apoptotic (%) [6]: 96.14% and 98.84%
- Population Fragmented Nuclei (%) [6]: 9.73% and 10.67%
- Population Healthy Nuclei (%) [6]: 29.2% and 32%
- Population Hoechst High Intensity Objects (%) [6]: 0%
- Population Membrane Permeable-Phenotype (%) [6]: 12.12% and 29.17%
- Population Mitochondria Different-Phenotype (%) [6]: 23.23% and 35.42%
- Population Mitotic Cells (%) [6]: 3.86% and 1.16%
- Population Normal (%) [6]: 100%
- Population Pyknosed Nuclei (%) [6]: 61.06% and 57.33%
- Population Tubulin-Different-Phenotype (%) [6]: 14.14% and 16.67%
- Total Cell Count [6]: 339 and 150
